Results gathered from unrelated publications.
Target: Mitogen-activated protein kinase kinase kinase 11 (MAP3K11, Homo sapiens, UniProt Q16584)
Observed: enzyme activity
Action: inhibitor

`O=C(Nc1cccc(Nc2ncc(Br)c(NCCc3cnc[nH]3)n2)c1)N1CCCC1` has a remaining activity of 2% (radiometric; 1 µM).
For `O=C(Nc1cnn(-c2csc(C(=O)NC3COC3)c2)c1)Nc1ccccc1Cl`, the remaining activity was 93.5% (5 µM).
`Cc1ccc(C(=O)Nc2ccc(CN3CCN(C)CC3)c(C(F)(F)F)c2)cc1C#Cc1cnc2cccnn12` gave a remaining activity of 98% (23.5 nM).
`Oc1cccc(-c2nc(N3CCOCC3)c3oc4ncccc4c3n2)c1` has a remaining activity of 57% (10 µM).
`CC(C)(C)c1nc2c(s1)c1nc(N)ncc1c1ccc(NS(=O)(=O)c3c(F)cccc3F)c(F)c12` gave a remaining activity of 22% (radiometric; 1 µM).
With `COc1cc(Nc2cnc(C#N)c(O[C@H](C)CN(C)C)n2)ncc1-c1cnn(C)c1` the remaining activity was 69% (radiometric; 10 µM).
With `Cc1nn(CC(F)(F)F)cc1Nc1ncc(C2CC2)c(NCCc2c[nH]cn2)n1` the remaining activity was 91% (radiometric; 1 µM).
With `CC(C)(O)[C@H]1CC[C@H](Nc2ccc3ncc(-c4cccc(C(F)(F)F)c4)n3n2)CC1` the remaining activity was 68.9% (1 µM).
The remaining activity of `Cc1sc(C(=O)NC2COC2)cc1-n1cc(NC(=O)Nc2c(F)cccc2Cl)cn1` is reported as 90.7% (10 µM).
`FC(F)c1nc2ccccc2n1-c1nc(N2CCOCC2)nc(N2CCOCC2)n1` gave a remaining activity of 97% (10 µM).
With `Brc1cnc(Nc2cccc(CN3CCOCC3)c2)nc1NCCc1c[nH]cn1` the remaining activity was 2% (radiometric; 1 µM).
